Results published in ChEMBL document CHEMBL1817559, “Synthesis and biological evaluation of HQCAs with aryl or benzyl substituents on N-1 position as potential HIV-1 integrase inhibitors” (Bioorg Med Chem, 2011).

Legend:
[1] = Selectivity index, ratio of CC50 for human C8166 cells to EC50 for wild type HIV1 LAI-3B; type: toxicity, cell-based; details: read-out: Ratio CC50/EC50
In short: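 Ratio CC50/EC50, where CC50 is from MTT viability of uninfected C8166 cells and EC50 is 50% protection of wild-type HIV-1 IIIB-infected C8166 cells from cytopathogenicity (MTT); inputs are means of at least two experiments.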

[2] = tested on: Human immunodeficiency virus 1; test: Antiviral activity against wild type HIV1 LAI-3B infected in human C8166 cells assessed as inhibition of virus-induced cytopathic effect by MTT assay; type: functional, organism-based; details: Human immunodeficiency virus 1, LAI-3B
In short: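 C8166 cells infected with wild-type HIV-1 LAI (strain IIIB); EC50 = concentration protecting cells from viral cytopathogenicity by 50%, read by MTT; means of at least two separate experiments.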

[3] = Cytotoxicity against human C8166 cells by MTT assay; type: cell-based
In short: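 Normal uninfected C8166 cells; MTT viability readout; CC50 = concentration reducing viability by 50%; means of at least two separate experiments.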

[4] = tested on: Human immunodeficiency virus 1; test: Antiviral activity against HIV1 A17 harboring reverse transcriptase Y181C mutant infected in human C8166 cells assessed as inhibition of virus-induced cytopathic effect by MTT assay; type: functional, organism-based; details: Human immunodeficiency virus 1, A17, C8166
In short: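 C8166 cells infected with mutant HIV-1 strain A17; protection from viral cytopathogenicity read by MTT. EC50 is the compound concentration that protects cells from viral cytopathic effect by 50%. Values are means of at least two separate experiments.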

| Structure (SMILES) | selectivity ratio [1] | EC50 [2] | CC50 [3] | EC50 [4] |
| --- | --- | --- | --- | --- |
| O=C(O)c1cn(-c2ccccc2)c2ccc(Cc3cccc(Cl)c3F)c(O)c2c1=O | 1.26 | 308 µM | 388 µM |  |
| O=C(O)c1cn(Cc2ccc(F)c(F)c2)c2ccc(Cc3cccc(Cl)c3F)c(O)c2c1=O | 12.4 | 5.74 µM | 71.4 µM | 24.2 µM |
| O=C(O)c1cn(-c2ccc(Br)cc2)c2ccc(Cc3cccc(Cl)c3F)c(O)c2c1=O | 11.9 | 7.12 µM | 85 µM | 33.2 µM |
| O=C(O)c1cn(Cc2ccc(F)cc2)c2ccc(Cc3cccc(Cl)c3F)c(O)c2c1=O | 7.04 | 9.34 µM | 65.8 µM | 22.5 µM |
| O=C(O)c1cn(Cc2ccccc2F)c2ccc(Cc3ccccc3F)c(O)c2c1=O | 10.4 | 6.46 µM | 67.1 µM | 27.2 µM |
| O=C(O)c1cn(Cc2cccc(F)c2)c2ccc(Cc3cccc(Cl)c3F)c(O)c2c1=O | 14 | 4.93 µM | 69 µM | 19.1 µM |
| Cc1cccc(-n2cc(C(=O)O)c(=O)c3c(O)c(Cc4cccc(Cl)c4F)ccc32)c1 | 3.49 | 20.5 µM | 71.5 µM | 43.7 µM |
| O=C(O)c1cn(Cc2ccccc2)c2ccc(Cc3ccccc3F)c(O)c2c1=O | 7.49 | 20.9 µM | 156 µM | 51.2 µM |
| Cc1ccc(-n2cc(C(=O)O)c(=O)c3c(O)c(Cc4cccc(Cl)c4F)ccc32)cc1 | 54.2 | 3.58 µM | 194 µM | 67.9 µM |
| CC(C)[C@@H](CO)n1cc(C(=O)O)c(=O)c2c(O)c(Cc3cccc(Cl)c3F)ccc21 |  |  |  | 0.085 µM |
| Cc1ccc(Cn2cc(C(=O)O)c(=O)c3c(O)c(Cc4cccc(Cl)c4F)ccc32)cc1 | 46 | 5.55 µM | 256 µM | 29.2 µM |
| Cc1ccc(-n2cc(C(=O)O)c(=O)c3c(O)c(Cc4cccc(Cl)c4F)ccc32)cc1C | 12.7 | 24.9 µM | 316 µM | 32.8 µM |
| COc1cc2c(cc1Cc1cccc(Cl)c1F)c(=O)c(C(=O)O)cn2[C@H](CO)C(C)C [ELVITEGRAVIR] |  |  |  | 0.001 µM |
| O=C(O)c1cn(Cc2ccccc2F)c2ccc(Cc3cccc(Cl)c3F)c(O)c2c1=O | 13.7 | 3.27 µM | 44.9 µM | 24.2 µM |
| O=C(O)c1cn(Cc2ccccc2)c2ccc(Cc3cccc(Cl)c3F)c(O)c2c1=O | 6.42 | 3.17 µM | 20.3 µM | 17.9 µM |
